Apaf-1 act – human Apaf-1 activation; O14727; Apaf-1 apoptosome caspase-3 activation, DEVD-Rh110 fluorescence; stronger effect = lower value; activity change, negative = activation, % at 20 µM; hit rate 0.31% among 330,000; AID 489031;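 active = activity change at or below -40% at 20 µM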
Target sequence (O14727 whole entry, looked up): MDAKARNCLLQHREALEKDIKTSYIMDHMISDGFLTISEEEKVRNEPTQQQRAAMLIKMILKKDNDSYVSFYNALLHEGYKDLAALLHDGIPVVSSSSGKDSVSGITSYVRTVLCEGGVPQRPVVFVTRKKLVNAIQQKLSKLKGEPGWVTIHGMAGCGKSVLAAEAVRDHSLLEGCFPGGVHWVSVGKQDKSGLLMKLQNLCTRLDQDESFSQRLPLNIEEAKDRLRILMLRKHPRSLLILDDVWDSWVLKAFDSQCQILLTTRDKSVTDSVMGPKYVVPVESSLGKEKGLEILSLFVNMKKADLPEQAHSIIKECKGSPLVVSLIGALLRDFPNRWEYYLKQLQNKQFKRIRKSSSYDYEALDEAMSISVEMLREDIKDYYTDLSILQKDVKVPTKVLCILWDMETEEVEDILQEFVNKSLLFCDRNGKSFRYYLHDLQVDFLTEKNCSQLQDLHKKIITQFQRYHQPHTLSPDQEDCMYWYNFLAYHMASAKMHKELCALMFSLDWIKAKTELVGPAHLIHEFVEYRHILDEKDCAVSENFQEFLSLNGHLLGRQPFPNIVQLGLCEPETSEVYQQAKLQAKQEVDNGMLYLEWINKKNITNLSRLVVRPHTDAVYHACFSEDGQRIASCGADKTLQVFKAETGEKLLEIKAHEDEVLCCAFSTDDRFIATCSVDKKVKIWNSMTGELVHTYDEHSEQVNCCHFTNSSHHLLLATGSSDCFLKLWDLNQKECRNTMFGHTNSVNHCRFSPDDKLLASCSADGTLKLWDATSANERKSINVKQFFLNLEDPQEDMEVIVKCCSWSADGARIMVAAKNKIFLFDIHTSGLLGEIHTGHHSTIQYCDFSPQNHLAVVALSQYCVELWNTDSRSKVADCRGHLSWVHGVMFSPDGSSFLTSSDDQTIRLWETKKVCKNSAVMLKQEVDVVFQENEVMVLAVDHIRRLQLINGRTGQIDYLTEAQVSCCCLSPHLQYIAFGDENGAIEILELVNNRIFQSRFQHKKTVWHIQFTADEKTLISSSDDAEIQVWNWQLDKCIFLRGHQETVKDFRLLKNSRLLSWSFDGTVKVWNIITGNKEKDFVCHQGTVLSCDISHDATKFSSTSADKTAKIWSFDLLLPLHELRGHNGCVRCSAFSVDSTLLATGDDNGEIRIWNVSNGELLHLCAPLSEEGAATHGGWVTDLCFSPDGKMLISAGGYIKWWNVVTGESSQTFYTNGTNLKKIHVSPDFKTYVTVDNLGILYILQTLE
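Material: biochemical Apaf-1 apoptosome reconstitution; Medium: 20 mM HEPES buffer, pH 7.5, containing CHAPS and BSA; Reagent: dATP, cytochrome c, and (Z-DEVD)2-Rh110 caspase-3 substrate; Times: 30 min preincubation, 50 min reaction, room temperature; Signal: Rh110 fluorescence, excitation 480 nm, emission 540 nm; Measure: Caspase-3 activity via Apaf-1.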
Rh110 interf act – interferes with Rh110 fluorescence, flagging false Apaf-1 activators | shares compounds with Apaf-1 act | Rh110 fluorescence interference, quenched caspase reaction, Ex480/Em540 | fluorescence interference (activity change), % at 20 µM, hits read low | 980 tested, under 10 active;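 active = mean activity change at or below -40% when tested at 20 µM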
Apaf-1 act conf – Apaf-1 (human) activation, single-dose confirmed. shares compounds with Apaf-1 act. reconstituted apoptosome caspase-3 activity, DEVD-Rh110 fluorescence; stronger effect = lower value. activity change, negative = activation, % at 20 µM. hit rate 5% among 980;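 active = mean activity change at or below -40%, meaning activation of 40% or more, at 20 µM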
Fluor interf act – counter-screen for Apaf-1 activators: fluorescence interference, dose response; fluorescence interference counterscreen, Apaf-1 activator assay; shares compounds with Apaf-1 act; AID 588592; EC50, µM; 55 tested, under 10 active; call rule not given here
* = called active by the depositor. The list is a sample of the results.

Results for COCCN1C=C2C(=O)C(C)(OC(=O)CCC(=O)OC)C(=O)C=C2C=C1C1CC1 (stereo not given) ?
Apaf-1 act: 43.0

What do the screens show for `O=C(Nc1ncccn1)c1cccc(F)c1`?
Apaf-1 act: -47.9*; Rh110 interf act: 0.9; Apaf-1 act conf: 9.6

How did COc1cc(OC)c2c(-c3ccccc3)cc(=O)oc2c1C(CCN1CCCCC1)c1ccc(N(C)C)cc1 (stereo not given) do in these assays?
Apaf-1 act: 54.4

How did Nc1c(C(=O)NCc2ccc3c(c2)OCO3)c2nc3ccccc3nc2n1CCCN1CCOCC1 do in these assays?
Apaf-1 act: 90.3

Results for CCOC(=O)c1c(C)oc2c1C(=O)c1ccccc1C2=O ?
Apaf-1 act: 68.5

What do the screens show for `CC1=NN(c2ccccc2)C(=O)/C1=C/c1cc2cc(C)ccc2nc1N1CCCCC1`?
Apaf-1 act: 94.2

Results for CCC(OCC(O)CN1CCCCC1)c1ccccc1 (stereo not given) ?
Apaf-1 act: -516.0*; Rh110 interf act: 0.0; Apaf-1 act conf: 11.8

What do the screens show for `COc1ccccc1NC(=O)c1nc[nH]c1C(=O)Nc1ccccc1OC`?
Apaf-1 act: 94.5

Results for CC1(OC(=O)c2ccc(Cl)nc2)C(=O)C=C2C=C3CCCN3C=C2C1=O (stereo not given) ?
Apaf-1 act: 44.2

Results for CCN(Cc1ccccc1)S(=O)(=O)c1ccc(C(=O)N(CCCN(C)C)c2nc3cc4c(cc3s2)OCCO4)cc1 ?
Apaf-1 act: 41.3

How did CN(CCC#N)C(=O)COC(=O)c1cc(Cl)cc(Cl)c1N do in these assays?
Apaf-1 act: -63.1*; Rh110 interf act: 11.3; Apaf-1 act conf: 16.9

How did CC(Oc1cccc(Cl)c1)C(=O)Nc1cc(S(=O)(=O)N2CCOCC2)ccc1N1CCCCC1 (stereo not given) do in these assays?
Apaf-1 act: 47.7

What do the screens show for `c1ccc2c(-c3ccc(OCCN4CCCCC4)cc3)c(-c3ccsc3)sc2c1`?
Apaf-1 act: 59.1

What do the screens show for `COc1ccc(Br)cc1C1CC(=O)N2CN(Cc3ccccc3)CSC2=C1C#N` (stereo not given)?
Apaf-1 act: 77.9

How did O=C(NC(=S)Nc1ccc(CN2CCCCC2)cc1)c1cccc(OCc2ccccc2)c1 do in these assays?
Apaf-1 act: 42.6

Results for NC(N)=N/N=C/c1ccc(OCc2ccccc2Cl)cc1 ?
Apaf-1 act: 42.9

Results for NS(=O)(=O)c1ccc(Cc2ncc(C(F)(F)F)cc2Cl)s1 ?
Apaf-1 act: -40.0*; Rh110 interf act: 0.9; Apaf-1 act conf: 7.5

Results for COc1ccc2nc(NC(=O)c3sc4nc(C)cc(C)c4c3N)sc2c1 ?
Apaf-1 act: -40.8*; Rh110 interf act: -3.0; Apaf-1 act conf: 9.7

How did NC(=O)c1c(NC(=O)CCCn2cnc([N+](=O)[O-])n2)sc2c1CCCC2 do in these assays?
Apaf-1 act: -90.3*; Rh110 interf act: -1.0; Apaf-1 act conf: 16.0

Results for C=CCc1cccc(/C=N/NC(=O)CNc2cccc3ccccc23)c1O ?
Apaf-1 act: 96.4

How did CN(C(=S)Nc1ccc(SC(F)F)cc1)c1ccc(O)cc1 do in these assays?
Apaf-1 act: 69.9

What do the screens show for `O=C(CNc1cccc2ccccc12)N/N=C/c1ccccn1`?
Apaf-1 act: 48.2

What do the screens show for `CC(=O)c1ccc(NC(=O)c2cnsn2)cc1`?
Apaf-1 act: -409.7*; Rh110 interf act: 5.2; Apaf-1 act conf: 11.9

What do the screens show for `C#CCOCCOCCOCCNc1nc(N2CCN(C(=O)CCCCCCCCCCNC(=O)[C@H]([C@@H](C)CC)n3cc(CCCCCN)nn3)CC2)nc(N2CCN(C(=O)CCCCCCCCCCNC(=O)[C@H](CO)n3cc(CCCCCN)nn3)CC2)n1`?
Apaf-1 act: 71.3

What do the screens show for `C#CCOCCOCCOCCNc1nc(N2CCN(C(=O)CCCCCCCCCCNC(=O)Cn3cc(C[C@@H](C)O)nn3)CC2)nc(N2CCN(C(=O)CCCCCCCCCCNC(=O)[C@H](CCCN=C(N)N)n3cc(C[C@@H](C)CC)nn3)CC2)n1`?
Apaf-1 act: 62.0

How did NC(=O)C1CCN(C(=O)COc2cccc3ccccc23)CC1 do in these assays?
Apaf-1 act: -195.4*; Rh110 interf act: 13.7; Apaf-1 act conf: 9.8

How did Cc1noc(C)c1S(=O)(=O)N1CCN(C(c2ccccc2)c2ccc(Cl)cc2)CC1 (stereo not given) do in these assays?
Apaf-1 act: -108.2*

How did CN(C)c1cc(Cl)c2nonc2c1N do in these assays?
Apaf-1 act: 94.4

How did CCCCn1c(N)c(N(CC)C(=O)CN2C(=O)NC(C)(c3ccccc3)C2=O)c(=O)[nH]c1=O (stereo not given) do in these assays?
Apaf-1 act: -440.7*; Rh110 interf act: 8.5; Apaf-1 act conf: 10.5

How did COc1ccc(NC(=S)Nc2cccc3ccccc23)cc1OC do in these assays?
Apaf-1 act: 82.9

How did CC(=C/c1ccco1)/C=N/NC(=O)CSc1nnc(SCc2ccc(C)cc2)s1 do in these assays?
Apaf-1 act: -89.9*; Rh110 interf act: 5.7; Apaf-1 act conf: 33.8

What do the screens show for `CC(C)c1nccn1S(=O)(=O)c1cc(Cl)ccc1Cl`?
Apaf-1 act: -40.7*; Rh110 interf act: -0.6; Apaf-1 act conf: 6.8

What do the screens show for `CN(C1=C(NC(=O)c2ccccc2)C(=O)c2ccccc2C1=O)C1CCS(=O)(=O)C1` (stereo not given)?
Apaf-1 act: 88.2

How did NC(=O)C1CCN(C2=C(NS(=O)(=O)c3ccc(Br)cc3)C(=O)c3ccccc3C2=O)CC1 do in these assays?
Apaf-1 act: 65.5

What do the screens show for `O=C(NCc1ccc2c(c1)OCO2)c1cc(-c2ccccc2)c(N2CCOCC2)s1`?
Apaf-1 act: -287.3*; Rh110 interf act: 8.3; Apaf-1 act conf: 22.3

How did CCn1cc(C(=O)Nc2ccc(NC(=O)c3ccco3)cc2)c(=O)c2ccc(C)nc21 do in these assays?
Apaf-1 act: -58.8*; Rh110 interf act: -8.1; Apaf-1 act conf: -3.6

How did CCN(CC)C(=O)[C@H]1CC(CC(=O)NCCCN(C)C)C(=O)N2CCc3c([nH]c4ccccc34)[C@]12C (stereo not given in full) do in these assays?
Apaf-1 act: 43.9

Results for CC(C)C[C@H](NC(=O)c1nc[nH]c1C(=O)N[C@@H](CCCCN)C(=O)OC(C)(C)C)C(=O)OC(C)(C)C ?
Apaf-1 act: 42.6

Results for N/C(=N\OC(=O)c1ccc(Cl)c([N+](=O)[O-])c1)c1ccccc1 ?
Apaf-1 act: -57.3*; Rh110 interf act: 7.3; Apaf-1 act conf: 13.9

How did Cc1cc(C)c2sc(N(CCCN(C)C)C(=O)c3ccc(S(=O)(=O)N(C)C4CCCCC4)cc3)nc2c1 do in these assays?
Apaf-1 act: 40.1

How did CCC1=NNc2cccc3c(OC)ccc1c23 do in these assays?
Apaf-1 act: 52.1

How did [O-][n+]1cccc2c(Br)cc(Br)c(O)c21 do in these assays?
Apaf-1 act: 72.9

How did CCN1C(N(C)CCc2c[nH]c3ccccc23)=N[C@@H](c2cccc(C(F)(F)F)c2)C(C(=O)OC)=C1C do in these assays?
Apaf-1 act: 54.9

Results for CC(Oc1ccc2c(-c3ccccc3)cc(=O)oc2c1)C(=O)NCC1CCC(C(=O)O)CC1 (stereo not given) ?
Apaf-1 act: -0.5

What do the screens show for `Cc1cccc(S(=O)(=O)C(C#N)c2nc3ccccc3nc2N2CCCC2)c1` (stereo not given)?
Apaf-1 act: 55.0
